Converted amounts (≈) assume the structure as drawn.
Tests used:
[1] = Selectivity index, ratio of CC50 for African green monkey Vero C1008 cells to MIC for Mycobacterium tuberculosis H37Rv; type: functional
Outline: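 Selectivity index is CC50 from the MTT assay on Vero C1008 cells over MIC against Mtb H37Rv from the twofold-dilution REMA plate method, where MIC was read visually by the blue-to-pink resazurin change.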

[2] = Cytotoxicity against African green monkey Vero C1008 cells after 72 hrs by MTT assay; type: cell-based; settings: chlorocebus sabaeus
Outline: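 Vero C1008 cells were tested in microtitre plates with an MTT viability read-out, and CC50 values were determined.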

[3] = tested on: Mycobacterium tuberculosis; experiment: Antitubercular activity against Mycobacterium tuberculosis H37Rv assessed as parasite growth inhibition after 7 days by resazurin microtitre assay; type: functional; settings: 168 h
Outline: (§1)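 Mtb H37Rv was tested by resazurin microtitre assay (REMA) with twofold serial dilutions of compound. MIC was read visually as the lowest concentration preventing the dye's blue-to-pink colour change, since pink indicates growth.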

[4] = tested on: Mycobacterium tuberculosis; experiment: Antitubercular activity against Mycobacterium tuberculosis H37Rv assessed as parasite growth inhibition; type: functional; outline: as §1

Compound | Selectivity Index [1] | CC50 at 72 h [2] [µM] | MIC [3] [µM] | MIC [4] [µM]
CCN(CC)CC(O)CN(Cc1ccccc1)Cc1cc2ccccc2nc1OC (centres undefined) | 15.1 | 613 | 40.6 (≈ 16.6 µg/mL) | –
CCN(CC)CC(O)CN(Cc1ccc(C)cc1)Cc1cc2ccccc2nc1OC (centres undefined) | 52.21 | 1010 | 19.3 (≈ 8.14 µg/mL) | –
CCN(CC)CC(O)CN(Cc1ccc(OC)cc1)Cc1cc2ccccc2nc1OC (centres undefined) | 9.19 | 727 | 79.1 (≈ 34.6 µg/mL) | –
CCN(CC)CC(O)CN(Cc1ccc(Cl)cc1)Cc1cc2ccccc2nc1OC (centres undefined) | 80.41 | 808 | 10.1 (≈ 4.44 µg/mL) | –
COc1nc2ccccc2cc1CN(Cc1ccccc1)CC(O)CN1CCOCC1 (centres undefined) | 5.69 | 553 | 97.1 (≈ 40.9 µg/mL) | –
COc1nc2ccccc2cc1CN(Cc1ccc(C)cc1)CC(O)CN1CCOCC1 (centres undefined) | 40.4 | 884 | 21.9 (≈ 9.53 µg/mL) | –
COc1ccc(CN(Cc2cc3ccccc3nc2OC)CC(O)CN2CCOCC2)cc1 (centres undefined) | 5.86 | 928 | 158 (≈ 71.5 µg/mL) | –
COc1nc2ccccc2cc1CN(Cc1ccc(Cl)cc1)CC(O)CN1CCOCC1 (centres undefined) | 52.44 | 1060 | 20.2 (≈ 9.21 µg/mL) | –
COc1nc2ccccc2cc1CN(Cc1ccccc1)CC(O)CN1CCCC1 (centres undefined) | 152.86 | 792 | 5.18 (≈ 2.1 µg/mL) | –
COc1nc2ccccc2cc1CN(Cc1ccc(C)cc1)CC(O)CN1CCCC1 (centres undefined) | 115.02 | 1110 | 9.68 (≈ 4.06 µg/mL) | –
COc1ccc(CN(Cc2cc3ccccc3nc2OC)CC(O)CN2CCCC2)cc1 (centres undefined) | 35.59 | 664 | 18.6 (≈ 8.12 µg/mL) | –
COc1nc2ccccc2cc1CN(Cc1ccc(Cl)cc1)CC(O)CN1CCCC1 (centres undefined) | 160.57 | 898 | 5.59 (≈ 2.46 µg/mL) | –
COc1nc2ccc(Br)cc2cc1[C@@H](c1ccccc1)[C@@](O)(CCN(C)C)c1cccc2ccccc12 [BEDAQUILINE] | – | – | – | 0.108 (≈ 0.06 µg/mL)
NNC(=O)c1ccncc1 [ISONIAZID] | 96 | – | 15.3 (≈ 2.1 µg/mL) | –
